In brackets after ≈: the same amount, converted by molar mass.

From PMC8569251 (European journal of pharmaceutical sciences : official …, 2020) come the findings set out here.

One data set relates to E. coli. In words: Antimicrobial activity. It is filed as cell-based. As to conditions: 24 h incubation; MIC100. The gist of the method:
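E. coli from LB medium, inoculated into LB broth at 10⁵ CFU/mL in 96-well plates with test compound at 1–400 µg/mL. Concentrations re-tested in 1 µg/mL (low MIC) or 5 µg/mL (high MIC) steps. MIC is the lowest concentration giving 100% growth inhibition. Triplicate. Colistin positive control; compound-free culture negative control.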

The next data set deals with C. albicans yeast. Put plainly: Antimicrobial activity. The format is cell-based, C. albicans SC5314.
The subject of data set [1] is C. albicans hyphae (biofilm). In words: Inhibition of Candida biofilm. It is filed as cell-based, C. albicans SC5314.
Data set [2] has as its system methicillin-resistant Staphylococcus aureus (MRSA) LAC300. Put plainly: Antimicrobial activity. The format is cell-based. Particulars: 24 h, read-out: MIC, Bacteria S. aureus.
Where [3] appears, read: experimental activities, −log MIC50, QSAR training set.

For the molecule `COc1cc(C=C2SC(=S)NC2=O)ccc1OCc1cccc(C(F)(F)F)c1` [SR7], the “MIC, Bacteria E. coli” value with E. coli is 100 ± 5 µg/mL (≈ 235 µM). Moreover, the “MIC, C. albicans Yeast” value against C. albicans yeast (24 h incubation, lowest concentration inhibiting 100% of growth (MIC100)) is 125 ± 10 µg/mL (≈ 294 µM). Moreover, in the data set on C. albicans yeast (setting [3]), the “pMIC50 Yeast” value was 3.579 M/L. The hyphae inhibition in data set [1] (10 μg/mL) worked out at 90%. In data set [1] (24 h incubation, 100% inhibition of biofilm (hyphal) formation (MIC100)), the “MIC, C. albicans Hyphae” value stood at 10 ± 3 µg/mL (≈ 23.5 µM). Moreover, the “pMIC50 Hyphae” value in data set [1] (setting [3]) is given as 4.764 M/L.

In the case of `CN[C@H](CC(C)C)C(=O)N[C@H]1C(=O)N[C@@H](CC(N)=O)C(=O)N[C@H]2C(=O)N[C@H]3C(=O)N[C@H](C(=O)N[C@H](C(=O)O)c4cc(O)cc(O)c4-c4cc3ccc4O)[C@H](O)c3ccc(c(Cl)c3)Oc3cc2cc(c3O[C@@H]2O[C@H](CO)[C@@H](O)[C@H](O)[C@H]2O[C@H]2C[C@](C)(N)[C@H](O)[C@H](C)O2)Oc2ccc(cc2Cl)[C@H]1O` [Vancomycin], the MIC (usually the smallest concentration in the dilution series that meets the test's criterion for growth inhibition) in data set [2] turned out to be 3 µg/mL (≈ 2.07 µM).

For `CC(=O)N1CCN(c2ccc(OCC3COC(Cn4ccnc4)(c4ccc(Cl)cc4Cl)O3)cc2)CC1` (stereo not shown) [Ketoconazole, reference compound], in the data set with C. albicans yeast (24 h, read-out: MIC, C. albicans Yeast), the MIC stood at 3 µg/mL (≈ 5.65 µM).

Regarding Colistin [reference compound], in the data set with E. coli, the “MIC, Bacteria E. coli” value was determined as 5 µg/mL.

Triton X-100: the “erythrocyte hemolysis (positive control)” value with human erythrocytes was found to be 100%.
